Bioassay records as filed in PubChem BioAssay.
Only some compounds are listed: those with a hit (about 2.6% of all), similar ones and a draw of the others.
SENP1 inh: blocks the human SENP1 SUMO protease catalytic domain; Q9P0U3; recombinant SENP1 catalytic domain, CyPet-SUMO1-YPet FRET cleavage; inhibition, % at 10 µM; 360,000 compounds, 0.21% hits; AID 624204;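 active = inhibition at least 30% at 10 µM, raw YFP signal under a set limit, fluorescence ratio 0.5 to 1.5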
Target sequence (Q9P0U3 419-644 limits assumed): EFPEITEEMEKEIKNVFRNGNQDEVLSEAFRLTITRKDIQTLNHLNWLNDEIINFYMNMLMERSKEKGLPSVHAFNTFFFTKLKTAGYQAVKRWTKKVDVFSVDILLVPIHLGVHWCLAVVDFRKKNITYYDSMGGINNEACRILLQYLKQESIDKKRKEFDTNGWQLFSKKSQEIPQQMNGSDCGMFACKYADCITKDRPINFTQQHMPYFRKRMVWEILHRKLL
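Compound: 10 µM single point, 0.5% DMSO; Test system: hSENP1 catalytic domain, recombinant; Timing: 50 min reaction at room temperature; Technique: FRET, CFP and YFP emission; Control set: no-enzyme wells low, DMSO-plus-enzyme wells high control.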
SENP6 block: SENP6 protease inhibition; Recombinant SENP6 catalytic domain, aminoluciferin luminescence; inhibition, % at 10 µM; 330,000 compounds, 1.8% hits;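 active = inhibition above about 50% at the single tested dose, limit read from the data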
SENP8 block-1: blocks human SENP8 cleavage of Nedd8 substrate; Q96LD8; recombinant SENP8, Nedd8 substrate fluorescence; inhibition, % at 20 µM; 360,000 compounds, 0.64% hits; AID 602440; in the data active = inhibition mostly above about 40%, no sharp cut-off; inactive = mostly below about 27%
SENP7 inh: blocks the human protease SENP7; 330,000 compounds, 1.5% hits; inhibition, % at 5 µM; recombinant SENP7, Z-RLRGG-aminoluciferin luminescence, 40 min; Q9BQF6; AID 434973;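 active = inhibition above about 50% at the single test dose, limit read from the data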
Target sequence (Q9BQF6 706-1050 limits assumed): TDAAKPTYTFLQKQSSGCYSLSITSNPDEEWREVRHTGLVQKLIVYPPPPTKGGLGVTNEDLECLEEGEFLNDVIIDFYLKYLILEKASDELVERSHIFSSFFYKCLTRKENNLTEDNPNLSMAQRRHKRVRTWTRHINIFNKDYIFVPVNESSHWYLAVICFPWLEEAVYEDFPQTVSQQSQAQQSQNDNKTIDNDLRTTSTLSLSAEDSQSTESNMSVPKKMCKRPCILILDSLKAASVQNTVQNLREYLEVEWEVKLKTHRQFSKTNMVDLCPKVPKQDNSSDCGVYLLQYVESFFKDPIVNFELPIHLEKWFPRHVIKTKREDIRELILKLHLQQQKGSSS
SENP8 block-2: SENP8 protease inhibition | 330,000 compounds, 1.2% hits | purified SENP8, Z-RLRGG-aminoluciferin cleavage, luminescence | inhibition, % at 10 µM | Q96LD8; in the data active = inhibition above about 50%
Platelet DG rel: platelet dense granule release activity; 300,000 compounds, 0.22% hits; human platelet-rich plasma, SFLLRN dense granule ATP release, luminescence; inhibition, %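 (compounds screened at 7.5 µM in platelet-rich plasma)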;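 active = mean replicate score, as percent of positive control, at or above 50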
SENP8 conf: human SENP8 inhibition, confirmed | shares compounds with SENP7 inh | 6,200 compounds, 40% hits | AID 488912 | inhibition, % at 12.5 µM | Recombinant SENP8, Z-RLRGG-aminoluciferin luminescence, 60 min;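 active = mean inhibition across replicates above about 50%, limit read from the data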
SENP6 conf: human SENP6 inhibition, confirmed; 6,200 compounds, 58% hits; recombinant SENP6, Z-RLRGG-aminoluciferin luminescence; inhibition, % at 12.5 µM; shares compounds with SENP7 inh
SENP7 conf: confirmation of human SENP7 protease inhibitors; shares compounds with SENP7 inh; recombinant SENP7, Z-RLRGG-aminoluciferin luminescence, 40 min; inhibition, % at 12.5 µM; 6,200 compounds, 69% hits; AID 488917
Casp3 select: inhibits human caspase-3 in SENP selectivity test. shares compounds with SENP7 inh. purified caspase-3, Z-DEVD-aminoluciferin luminescence, 60 min. inhibition, % at 12.5 µM. 6,200 compounds, 60% hits;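 active = mean inhibition above about 50%, limit read from the data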
Luc interf: counter-screen for SENP inhibitors: luminescence interference. inhibition, % at 12.5 µM. 6,200 compounds, 39% hits. AID 488919. shares compounds with SENP7 inh. Pre-incubated SENP8/Z-RLRGG-aminoluciferin, luciferase luminescence interference;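 active = mean inhibition above about 50% when retested at one dose, limit read from the data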
Of the large screens only hits and unclear results are named; the others gave an inactive call (follow-up assays come after a bar, where shown).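 Rule for the calls, unless noted: active = mean inhibition above about 50% in the one-dose retest (limit read from the data); inactive = the rest.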

O=C(NCCc1ccccc1)c1ccc2c(c1)OCO2	SENP6 block 57, SENP7 inh 57 | SENP8 conf 52 | SENP6 conf inactive | SENP7 conf 82 | Casp3 select 78 | Luc interf 57
CC1CCCCC1NCc1cccc([N+](=O)[O-])c1 (stereo not given)	none
CC(=O)Nc1cccc(-c2csc(Nc3ccc(C)cn3)n2)c1	SENP6 block 68.9, SENP7 inh 58.2 | SENP8 conf 66.1 | SENP6 conf 64.3 | SENP7 conf 87.3 | Casp3 select inactive | Luc interf inactive
S=C(Nc1ccc2nsnc2c1)N1CCCCCC1	SENP6 block 92.8, SENP7 inh 53.0, SENP8 block-2 89.4 | SENP8 conf inactive | SENP6 conf inactive | SENP7 conf inactive | Casp3 select inactive | Luc interf 57.9
Cc1cc2oc(=O)cc(CN3CCCCC3)c2cc1Cl	none (no result: SENP6 block, SENP7 inh, SENP8 block-2, Platelet DG rel)
O=C(Nc1ccc(C(F)(F)F)cc1)c1ccccc1	SENP7 inh 63 (no result: Platelet DG rel) | SENP8 conf inactive | SENP6 conf inactive | SENP7 conf inactive | Casp3 select inactive | Luc interf inactive
Cc1oc(-c2ccccc2)nc1C(=O)OCC(=O)NC(=O)NCC(C)C	SENP7 inh 65 | SENP8 conf inactive | SENP6 conf inactive | SENP7 conf inactive | Casp3 select inactive | Luc interf inactive
CCOC(=O)C1=CN(Cc2cccc(-c3ccc(Cl)nc3)c2)S(=O)(=O)N(C)C1C (stereo not given)	none (no result: SENP6 block, SENP8 block-2, Platelet DG rel)
COc1ccc(-c2csc(C(C)(O)c3ccc(F)c(F)c3)n2)cc1OC (stereo not given)	none (no result: SENP6 block, SENP7 inh, SENP8 block-2, Platelet DG rel)
CCOC(=O)c1ccc(NC(=O)c2ccc(CN3CCc4ccccc4C3)cc2)cc1	none
COc1ccccc1N1CCN(S(=O)(=O)CCNC(=O)Cc2ccc(F)cc2)CC1	none
O=C1c2ccccc2-c2nnc(-c3ccc(O)cc3)cc21	SENP6 block 98.9, SENP7 inh 100.5, SENP8 block-2 96.0 | SENP8 conf 95.1 | SENP6 conf 94.2 | SENP7 conf 101.4 | Casp3 select 96.2 | Luc interf inactive
O=C(Nc1ccc2c(c1)OCO2)c1nn(-c2ccccc2)c(=O)c2ccccc12	none
O=C1NCCN1c1ccccc1	none (no result: SENP6 block, SENP7 inh, SENP8 block-2, Platelet DG rel)
Cc1ccc(Nc2nc(-c3c(C)n(C)n(-c4ccccc4)c3=O)c(C)s2)cc1	none
COc1ccc(C(=O)Nc2ccccc2C(=O)Nc2ccccc2C(=O)O)cc1	none
O=C(N/N=C/c1ccc([N+](=O)[O-])s1)c1ccncc1	SENP6 block 57.5 | SENP8 conf inactive | SENP6 conf inactive | SENP7 conf inactive | Casp3 select inactive | Luc interf inactive
COc1ccc(-c2csc(Nc3ccccn3)n2)cc1OC	none
CSCCC(NC(=O)c1cccc(C)c1)C(=O)OCN1C(=O)c2ccccc2C1=O (stereo not given)	none
COc1cccc(C(C(=O)NC2CCCC2)N2CCN(c3cc(C)ccc3C)CC2)c1OC (stereo not given)	none (no result: SENP6 block, SENP7 inh, SENP8 block-2, Platelet DG rel)
O=C(Nc1ccccc1C(=O)N/N=C/c1ccc(O)cc1)c1ccccc1	SENP6 block 65, SENP7 inh 61, Platelet DG rel 124 | SENP8 conf inactive | SENP6 conf inactive | SENP7 conf 81 | Casp3 select 86 | Luc interf 64
COc1ccc(C2=C(N)c3ccccc3C2=O)cc1	SENP6 block 54 | SENP8 conf 52 | SENP6 conf inactive | SENP7 conf 83 | Casp3 select 73 | Luc interf inactive
CCCCn1c(NC(C)=O)c(C#N)c2nc3ccccc3nc21	SENP6 block 97.5, SENP7 inh 65.7 | SENP8 conf inactive | SENP6 conf inactive | SENP7 conf inactive | Casp3 select inactive | Luc interf inactive
Cn1c(/C(C#N)=C/c2ccc(O)cc2)nc2ccccc21	SENP6 block 53 | SENP8 conf 50 | SENP6 conf inactive | SENP7 conf 65 | Luc interf inactive
Cc1nnc(N/N=C/c2ccccc2C(F)(F)F)n1N	none
Cc1nc(NC(=O)c2ccc3c(c2)OCO3)ccc1Br	SENP6 block 81, SENP7 inh 77, SENP8 block-2 74 | SENP8 conf inactive | SENP6 conf 72 | SENP7 conf 89 | Casp3 select 73 | Luc interf inactive
COc1ccc(OC(=O)N(C)C[C@H]2OCc3cn(nn3)CCCC(=O)N([C@H](C)CO)C[C@@H]2C)cc1	none (no result: SENP6 block, SENP7 inh, SENP8 block-2, Platelet DG rel)
Cc1nc2ccc(NS(=O)(=O)c3ccc(F)cc3)cc2s1	none
COCCCN=Cc1c(C)[nH]n(-c2ccc(Br)c(C)c2)c1=O	SENP6 block 53.0 | SENP8 conf inactive | SENP6 conf inactive | SENP7 conf inactive | Casp3 select inactive | Luc interf inactive
CCCCn1nc(NS(=O)(=O)c2cccc3nonc23)c2cc3cccc(C)c3nc21	none
N#Cc1c(NC(=S)NC(=O)c2ccccc2)sc2c1CCC2	none
Cc1ccc(-c2nc3sc4c(c3c(=O)n2N)CCCC4)cc1	SENP6 block 72, SENP7 inh 54 | SENP8 conf inactive | SENP6 conf 66 | SENP7 conf 88 | Casp3 select inactive | Luc interf inactive
CCn1ccc(C(=O)Nc2ccccc2Cl)n1	SENP6 block 52.9, SENP7 inh 50.5 | SENP8 conf inactive | SENP6 conf inactive | SENP7 conf 75.6 | Casp3 select 72.1 | Luc interf 56.4
C=CCN(CC=C)C(=S)Nc1ccc2nsnc2c1	SENP6 block 74.9 | SENP8 conf inactive | SENP6 conf inactive | SENP7 conf inactive | Casp3 select inactive | Luc interf inactive
O=C(O)c1cccc(OCc2ccccc2Cl)c1	SENP6 block 94, SENP7 inh 75, SENP8 block-2 79 | SENP8 conf 86 | SENP6 conf 86 | SENP7 conf 97 | Casp3 select 82 | Luc interf 89
N#C/C(=C/C1=C(N2CCOCC2)C(=C/c2ccccc2)/CC1)C(=O)Nc1ccccc1F	none (no result: SENP6 block, SENP7 inh, SENP8 block-2, Platelet DG rel)
